{"source": "paper PMC5006643", "about": "(EBioMedicine, 2016)", "key": {"[1]": {"system": "HIV-1 BaL", "experiment": "Acute HIV-1 infection assay in primary human CD4+ T cells", "format": "cell-based", "conditions": "dose-response; for inhibition of HIV-1 BaL infection: cell-free acute infection of primary human CD4+ T cells", "summary_of_the_method": "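Peptides were stocked at 10 mg/mL in NH4OH and stored frozen. Cell-free infection of primary human CD4+ T cells used CCR5-tropic HIV-1 BaL. Test peptides were titrated for dose-response, and non-sulfated homologous peptides and a scrambled sulfated control peptide were run in parallel. Cell viability was assessed in a separate assay.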"}, "[2]": {"system": "binding of BG505 SOSIP.664 trimer to human CCR5", "format": "cell-based, HIV-1", "conditions": "Cf2Th/syn-CCR5 canine thymocytes, flow cytometry, dose-response", "summary_of_the_method": "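Cf2Th/syn-CCR5 cells were harvested at ~80% confluency with enzyme-free dissociation buffer. His-tagged BG505 SOSIP.664 trimer was preincubated with 2-domain sCD4 for 1 h at 4 °C, treated with test compound across a dose range, then bound to cells for 1 h at 4 °C. After washes, bound trimer was detected with PE anti-His antibody (1 h, 4 °C). Cells were fixed in 2% PFA and analysed by flow cytometry. Anti-CCR5 mAb 2D6 confirmed specificity.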"}, "[3]": {"system": "panel of 12 HIV-1 strains", "experiment": "Infection of CD4+ T cells by a panel of 12 HIV-1 strains", "format": "cell-based", "conditions": "50 μM", "summary_of_the_method": "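Cell-free infection of purified primary human CD4+ T cells, with each test compound at 50 μM. The panel had eight minimally passaged primary isolates (92US714, 92HT599, 07USLR, 07USPC, 07USSG, subtype B; 97ZA009, 98IN017, subtype C; 93BR019, subtype F) and four laboratory-expanded subtype B strains (BaL, JR-FL, ADA, IIIB). Both CCR5-tropic and CXCR4-using phenotypes were included.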"}, "[4]": {"system": "recombinant gp120 (strain BaL)", "experiment": "SPR of monomeric gp120 binding to immobilized V2 peptide", "set-up": "species or system HIV-1", "conditions": "peptide immobilized on CM5, gp120 BaL pre-complexed with CD4-M48U", "summary_of_the_method": "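The sulfated V2 test peptide was immobilized on a CM5 chip. Recombinant monomeric gp120 BaL (25–400 nM) was preincubated with a 2-fold molar excess of CD4-M48U […]. It was injected for 2 min at 25 μL/min in HBS with 3 mM EDTA and 0.005% Tween-20, followed by 2 min dissociation. Surfaces were regenerated with 4.5 M MgCl2.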"}, "[5]": {"system": "sCD4:gp120 complex (gp120 BaL)", "experiment": "NMR trNOESY interaction and competition with gp120/sCD4", "format": "binding, HIV-1", "conditions": "2D NOESY, 0.8 mM peptide", "summary_of_the_method": "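The tyrosine-sulfated V2 peptide was 15N-labelled at Ala/Ile/Leu/Phe/Val, at 800 μM (0.8 mM). It was incubated 1 h on ice with 20 μM sCD4, 20 μM recombinant gp120 BaL, or both. Samples were exchanged into 20 mM sodium phosphate pH 6.8, 50 mM NaCl, 0.02% azide, 10% D2O. NOESY was run at 30 °C, 600 MHz, with mixing times 100/250/400 ms. For competition, 0.4 mM peptide was used with 0, 0.8 or 1.6 mM unlabelled sulfated CCR5 N-terminal peptide.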"}, "[6]": {"system": "soluble, stabilized gp140 trimer (BG505-SOSIP.664)", "experiment": "SPR of soluble gp140 trimer binding to immobilized V2 peptide", "set-up": "species or system HIV-1", "conditions": "SOSIP trimer 12.5-200 nM, absence of the CD4 mimic", "summary_of_the_method": "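The sulfated V2 test peptide was immobilized on a CM5 surface. Unliganded BG505 SOSIP.664 trimer (12.5–200 nM; produced in 293FS cells, lectin-affinity and size-exclusion purified) was injected for 2 min at 25 μL/min in HBS with 3 mM EDTA and 0.005% Tween-20, followed by 2 min dissociation. Regeneration used a brief 4.5 M MgCl2 pulse.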"}}, "note": "Where no end group is shown, it is not given here. [ ]: non-standard residue; d: D form. sY = N[C@@H](Cc1ccc(OS(=O)(=O)O)cc1)C(=O)O"}
{"substance": "DPVLEF[sY]KID[sY]IELAVQK [pSCR-Tys, reference compound]", "values": [{"measurement": "inhibition of HIV-1 BaL infection", "setting": "[1]", "result": "did not show significant inhibitory activity"}, {"measurement": "inhibition of binding of sCD4-activated BG505 SOSIP.664 trimer to CCR5", "setting": "[2]", "result": "limited effects"}]}
{"substance": "KKQKVHALF[sY]KLDIVPIK [pV2αΕ-Tys]", "values": [{"measurement": "relative potency over the strain panel", "setting": "[3]; compared to pV2α-Tys", "result": "generally lower potency compared to pV2α-Tys"}, {"measurement": "number of resistant HIV-1 strains of 12", "setting": "[3]; purified CD4+ T cells", "result": 3}]}
{"substance": "KVQKE[sY]ALF[sY]ELDIVPID [pV2α-Tys]", "values": [{"measurement": "ka", "setting": "[4]", "result": 48300, "unit": "M⁻¹ s⁻¹"}, {"measurement": "trNOE signals (binding) with sCD4:gp120 complex", "setting": "[5]; 20 μM sCD4:gp120, 30 °C", "result": "appearance of numerous NOE crosspeaks"}, {"measurement": "trNOE signals (binding) with gp120 alone", "setting": "[5]; gp120 alone", "result": "small number of weak trNOE crosspeaks"}, {"measurement": "trNOE signals (binding) with sCD4 alone", "setting": "[5]; sCD4 alone", "result": "no pV2α-Tys trNOEs signals were observed"}, {"measurement": "inhibition of HIV-1 BaL infection", "setting": "[1]", "result": "potently inhibited infection"}, {"measurement": "binding of soluble gp140 trimer to immobilized peptide", "setting": "[6]", "result": "unable to bind"}, {"measurement": "inhibition of binding of sCD4-activated BG505 SOSIP.664 trimer to CCR5", "setting": "[2]", "result": "reduced CCR5 binding of the trimer in a dose-dependent fashion"}]}
{"substance": "MDYQVSSPI[sY]DIN[sY]YTSEPSQK [pCCR5-Tys, reference compound]", "values": [{"measurement": "inhibition of HIV-1 BaL infection", "setting": "[1]", "result": "dose-dependent HIV-1 inhibition"}, {"measurement": "activity against CCR5-tropic isolates", "setting": "[3]; purified CD4+ T cells", "result": "restricted activity against CCR5-tropic isolates"}, {"measurement": "activity against CXCR4-using (R5X4 and X4) isolates", "setting": "[3]; purified CD4+ T cells", "result": "inactive"}, {"measurement": "inhibition of binding of sCD4-activated BG505 SOSIP.664 trimer to CCR5", "setting": "[2]", "result": "Dose-dependent inhibitory effect"}]}
{"substance": "Tys173: pV2α version bearing a single sulfated tyrosine at position 173 (KVQKE[sY]ALFYELDIVPID)", "values": [{"measurement": "inhibition of HIV-1 BaL infection", "setting": "[1]", "result": "exhibited antiviral activity"}]}
{"substance": "Tys177: pV2α version bearing a single sulfated tyrosine at position 177 (KVQKEYALF[sY]ELDIVPID)", "values": [{"measurement": "inhibition of HIV-1 BaL infection", "setting": "[1]", "result": "exhibited antiviral activity"}, {"measurement": "relative potency in inhibition of HIV-1 BaL infection", "setting": "[1]; primary CD4+ T cells, singly vs doubly sulfated peptides", "result": "more potent than Tys173"}]}
